hDAT+cocaine = human DAT dopamine uptake with cocaine, either direction; AID 449768; B-score at 10 µM; Q01959; hit rate 1.3% among 110,000; LLC-PK1 hDAT cells, [14C]-dopamine uptake with cocaine IC80; actives deviate in either direction;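 active means Z score or B-score, a plate-position-corrected score, falls beyond the plate's 99.7% confidence bounds, in either direction; inactive means both scores lie inside the 99.7% bounds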
Cav3 T inh = inhibitors of human Cav3.2 T-type calcium channel; O95180; B-score at 10 µM; AID 449739; Cav3.2-expressing cells, Fluo-4 calcium fluorescence FDSS; stronger effect = lower value; hit rate 4% among 100,000;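 active means single-dose well whose peak fluorescence ratio is a statistical outlier from its plate by either plate-standardised score or position-corrected B-score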
EphB4 antag = EphB4-ephrin-B2 interaction antagonism; inhibition, % at 7 µM; hit rate 0.15% among 97,000; EphB4 LBD / TNYL-RAW-Alexa532 peptide, fluorescence polarization; AID 720;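 active means inhibition above the screen-wide mean inhibition plus 3 SD, cut at about 15% in these data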
Rev-RRE block = inhibitors of HIV-1 Rev-RRE RNA interaction. Rev peptide-RRE RNA binding, FRET. inhibition, % at 8 µM. hit rate 0.79% among 97,000;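 active means inhibition above the screen-wide mean plus 3 SD, cut at about 35% in these data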
Target sequence (P05866 whole entry, looked up): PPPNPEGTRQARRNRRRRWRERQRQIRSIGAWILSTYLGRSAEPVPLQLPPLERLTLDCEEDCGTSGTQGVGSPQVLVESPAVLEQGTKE
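Material: labelled RRE RNA duplex and labelled Rev peptide / Buffer or medium: HEPES pH 7.5 salt buffer with EDTA / Compound dosing: single point, 8 µM final nominal compound concentration / Benchmarks: DMSO low control, neomycin B high control / Timing: 5 min preincubation and 15 min binding, 25 °C / Technique: FRET fluorescence readout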
Of the large screens only hits and unclear results are named; the others gave an inactive call; [ ] = remark or other dose. Hits are enriched below; roughly 5.4% of the tested compounds scored in any of these assays.

Nc1cc(-c2ccccc2)nn1S(=O)(=O)c1ccc(F)cc1	Cav3 T inh -7.2
CC(=O)c1ccccc1NC(=O)CSc1nnc2ccccn12	none (no result: hDAT+cocaine, Cav3 T inh)
CC1(C)CC2CC(C)(CN2C(=O)COC(=O)c2ccc(Cl)c(N)c2)C1 (stereo unspecified)	Cav3 T inh -6.45
O=C(Nc1nc(-c2ccccc2)cs1)C1c2ccccc2Oc2ccccc21	Cav3 T inh -5.18
O=C(O)c1nn(-c2ccccc2)ccc1=O	none
Fc1cccc(Nc2cc(-n3cccn3)ncn2)c1	none
Clc1ccccc1CSc1cc2c(nn1)-c1ccccc1CC2	none (no result: hDAT+cocaine, Cav3 T inh)
C=CCn1c(NC)cc(=O)n(C)c1=O	hDAT+cocaine -9.1
O=C(NC(=S)NCc1ccccc1)c1ccccc1F	none
COc1ccccc1N1CCN(c2nc3ccccn3c(=O)c2C=O)CC1	none
CCOc1ccccc1NC(=O)CSc1nnc(-c2ccccc2Cl)n1Cc1ccco1	Cav3 T inh -7.7
Cc1ccc(C2=CC(c3ccc(C)cc3)n3ncnc3N2)cc1 (stereo unspecified)	none (no result: EphB4 antag, Rev-RRE block)
CCOc1ccc(NC(=O)CSC(N)=O)cc1	Cav3 T inh -4.7 (no result: EphB4 antag, Rev-RRE block)
CC1CCN(c2nc3c(c(=O)[nH]c(=O)n3C)n2Cc2ccccc2Cl)CC1	Cav3 T inh -4.5
O=[N+]([O-])c1cccc(/C=N/Nc2cc(Cl)nc(-c3ccccc3)n2)c1	none
Cc1nn(Cc2ccc(F)cc2)c(C)c1NC(=O)c1cnn2c1NC(c1cccs1)CC2C(F)(F)F (stereo unspecified)	hDAT+cocaine 2.9
O=C(CCN1CCc2ccccc2C1)c1ccc2c(c1)OCCO2	none
O=C(Nc1ccc2c(c1)OCO2)C1CCCCN1S(=O)(=O)c1ccccc1 (stereo unspecified)	none
CC(C)C[C@H](N)c1cn([C@@H](CCCCN)C(=O)N2CCNCC2)nn1	none (no result: EphB4 antag, Rev-RRE block)
O=C(CN1CCc2ccccc2C1)Nc1ccc(Br)cc1	Cav3 T inh -4.1
O=c1oc2c3c4c(cc2c(C(F)(F)F)c1CCN1CCOCC1)CCCN4CCC3	Cav3 T inh -6.6, Rev-RRE block 113[fluorescence artefact?]
CCCC(=O)O[C@@H]1C[C@@H](C)N(C(=O)c2ccccc2)c2ccc(C)cc21	Cav3 T inh -4.06
COc1ccc(C2C(C#N)=C(N)Oc3n[nH]c(C)c32)cc1Cn1nnc2ccccc21 (stereo unspecified)	none
O=C(NCCCCc1ccccc1)C12CN(Cc3ccccc3)CC1C(c1cccc([N+](=O)[O-])c1)=NO2 (stereo unspecified)	none
O=C(OCn1nnc2ccccc2c1=O)C1COc2ccccc2O1 (stereo unspecified)	none
CC1=CC(C)(C)N2C(=O)C3(C(C#N)=C(N)OC4=C3C(=O)CC(C)(C)C4)c3cccc1c32 (stereo unspecified)	none
C=CCn1c(SCC(=O)Nc2ncc(Cc3cc(C(F)(F)F)ccc3Cl)s2)nnc1-c1ccncc1	none
CCOC(=O)N1CCC(NC(=O)c2cc(C(=O)NCC(OC)OC)ccc2CO)CC1	none
COc1ccc(Oc2c(-c3ccc(O)cc3O)n[nH]c2C)cc1	Cav3 T inh -8.82
CCOC(=O)c1sc(NC(C)=O)nc1-c1ccccc1	none
Cc1c(C(=O)NCCC2=CCCCC2)oc2ccc(S(=O)(=O)N3CCOCC3)cc12	Cav3 T inh -4.14
Cc1ccc(C)c(N2CCN(C(=O)c3ccc(NS(=O)(=O)c4c(C)noc4C)cc3)CC2)c1	Cav3 T inh -8.33
CCOC(=O)c1ccc(N2C(=O)C3C(C2=O)C(C(=O)c2ccc(Cl)cc2)N2CCCC32)cc1 (stereo unspecified)	Rev-RRE block 66 (no result: hDAT+cocaine, Cav3 T inh)
C=C1CCN([C@@H](C)C(=O)NCc2ccc(OC)cc2)S(=O)(=O)c2ccccc21	none (no result: EphB4 antag, Rev-RRE block)
O=C(C1=C[C@H](c2ccccc2)C[C@H](OCc2ccc(CO)cc2)O1)N1CCN(Cc2ccccc2)CC1	hDAT+cocaine 2.79 (no result: EphB4 antag, Rev-RRE block)
Cc1cccc(NC(=O)C2(c3ccc([N+](=O)[O-])cc3)CCCC2)c1	Cav3 T inh -5.5
Cc1ccc(CC(=O)Nc2nc3ccccc3s2)cc1	Cav3 T inh -6.7
Cc1c(C(=O)NCc2ccc3c(c2)cc(C)n3C)cccc1[N+](=O)[O-]	none (no result: EphB4 antag, Rev-RRE block)
Cc1ccc2c3c1C1(C(=O)N3C(C)(C)CC2C)C(C#N)=C(N)Oc2cc(O)ccc21 (stereo unspecified)	Cav3 T inh -8.95
O=C(Nc1cccnc1)Nc1ccc(F)c(Cl)c1	hDAT+cocaine -4.3
CCN(CC)c1nc2ccccc2nc1C(C#N)C(=O)NCCCOC (stereo unspecified)	none
COc1cccc(NC(=O)Cn2nnc(C(=O)Nc3ccccc3)c2N)c1	none
CCOC(=O)Cc1csc(SCC(=O)Nc2cccc(C#N)c2)n1	none

Source: PubChem (several laboratories)
